ChEMBL document CHEMBL5532692, “Structure-based virtual screening of unbiased and RNA-focused libraries to identify new ligands for the HCV IRES model system” (RSC Med Chem, 2024)

target: Internal ribosome entry site (IRES); experiment: Binding affinity to HCV IRES subdomain IIa RNA assessed as reduction in FRET signal by FRET assay; assay type: nucleic-acid assay, Hepacivirus hominis; conditions: not given
Procedure, shortened: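 Two-stranded HCV IRES IIa RNA, 5'-Cy3 on one strand and 5'-Cy5 on the other, annealed at 75 °C then cooled to room temperature for at least 20 min in 10 mM HEPES pH 7.0, 2 mM MgCl2. RNA at 100 nM with compound; excitation 480 nm, Cy5 emission 670 nm. Dose–response 1 mM to 100 nM in 3.16-fold steps, 2% DMSO final. EC50 from at least triplicates.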

| SMILES | EC50 [µM] |
| --- | --- |
| NC1=NC(c2cn[nH]c2-c2cccc(O)c2)n2c(nc3ccccc32)N1 (stereo unspecified) | ≥ 1000 |

target: Internal ribosome entry site (IRES); experiment: Binding affinity to HCV IRES subdomain IIa RNA assessed as dissociation constant by MST assay; assay type: nucleic-acid assay, Hepacivirus hominis; conditions: not given
Procedure, shortened: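 Same two-stranded IIa RNA, Cy5-labelled, annealed at 75 °C then cooled to room temperature for at least 20 min in 10 mM HEPES pH 7.0, 2 mM MgCl2. Used at 30 nM with compound from 1 mM (or 316/100 μM if solubility-limited) to 0.01 μM in 3.16-fold steps, 2% DMSO final. Thermophoresis read after 18 s laser on-time. KD from triplicates.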

| SMILES | Kd [µM] |
| --- | --- |
| CNC(=N)Nc1nc(C)c2ccc(OC)cc2n1 | 88 |
| Nc1cc(-c2ccc3[nH]ncc3c2)c2cc[nH]c2n1 | ≥ 50 |
| N=C(N)NC(=O)c1nc(Cl)c(N)nc1N [AMILORIDE] | ≥ 100 |
| NC1=NC(c2cn[nH]c2-c2cccc(O)c2)n2c(nc3ccccc32)N1 (stereo unspecified) | ≥ 100 |
| CCOc1ccc2c(C)nc(NC(=N)N)nc2c1 | 189 |
| CC(C)NCC(O)COc1ccc2[nH]cc(CCN)c2c1 (stereo unspecified) | 134 |
| COc1ccc2c(C)nc(NC(=N)N)nc2c1 | 134 |

tested on: Internal ribosome entry site (IRES); experiment: Binding affinity to HCV IRES subdomain IIa RNA; conditions: Hepacivirus hominis; dose 0.001-1000 µM

| SMILES | Activity |
| --- | --- |
| NC1=NC(c2ccccc2)n2c(nc3ccccc32)N1 (stereo unspecified) | Dose-Dependent Effect |
| COc1cccc(C2NC(N)=Nc3nc4ccccc4n32)c1 (stereo unspecified) | Dose-Dependent Effect |
| NC1=Nc2nc3ccccc3n2C(C2CC2)N1 (stereo unspecified) | Dose-Dependent Effect |
